Results taken from ChEMBL document CHEMBL1131099, “Biologically active oligodeoxyribonucleotides. 5. 5'-End-substituted d(TGGGAG) possesses anti-human immunodeficiency virus type 1 activity by forming a G-quadruplex structure” (J Med Chem, 1998).

How the values were obtained:
MT4 [1] = experiment: In vitro inhibitory activity for cytopathicities induced by HIV-1III B against MT-4 cells.; assay type: functional, cell-based; conditions: Homo sapiens
Summary of the method: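 Exponentially growing MT-4 cells were pelleted (140g, 5 min), infected in a small volume of RPMI-1640 with 100 TCID50 HIV-1 IIIB for 1 h, washed, and plated at 2.5 × 10⁴ cells/well with serial oligonucleotide dilutions. Viability was read by MTT at day 6. IC50 was taken from dose-response curves, as the mean of duplicate or quadruplicate ± SD.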

MT4 [2] = experiment: Cytotoxicity was measured against MT-4 cells using MTT assay.; assay type: functional; conditions: Homo sapiens

| SMILES | IC50 (MT4 [1]) [µM] | CC50 (MT4 [2]) [µM] |
| --- | --- | --- |
| Cc1cn([C@H]2C[C@H](OP(=O)(O)OC[C@H]3O[C@@H](n4cnc5c(=O)[nH]c(N)nc54)C[C@@H]3OP(=O)(O)OC[C@H]3O[C@@H](n4cnc5c(=O)[nH]c(N)nc54)C[C@@H]3OP(=O)(O)OC[C@H]3O[C@@H](n4cnc5c(=O)[nH]c(N)nc54)C[C@@H]3OP(=O)(O)OC[C@H]3O[C@@H](n4cnc5c(N)ncnc54)C[C@@H]3OP(=O)(O)OC[C@H]3O[C@@H](n4cnc5c(=O)[nH]c(N)nc54)C[C@@H]3O)[C@@H](COC3(c4ccccc4)c4ccccc4-c4ccccc43)O2)c(=O)[nH]c1=O | 1.3 | > 40 |
| Cc1cn([C@H]2C[C@H](OP(=O)(O)OC[C@H]3O[C@@H](n4cnc5c(=O)[nH]c(N)nc54)C[C@@H]3OP(=O)(O)OC[C@H]3O[C@@H](n4cnc5c(=O)[nH]c(N)nc54)C[C@@H]3OP(=O)(O)OC[C@H]3O[C@@H](n4cnc5c(=O)[nH]c(N)nc54)C[C@@H]3OP(=O)(O)OC[C@H]3O[C@@H](n4cnc5c(N)ncnc54)C[C@@H]3OP(=O)(O)OC[C@H]3O[C@@H](n4cnc5c(=O)[nH]c(N)nc54)C[C@@H]3O)[C@@H](COC(c3ccccc3)c3ccccc3)O2)c(=O)[nH]c1=O | 4.3 | > 40 |
| Cc1cn([C@H]2C[C@H](OP(=O)(O)OC[C@H]3O[C@@H](n4cnc5c(O)nc(N)nc54)C[C@@H]3O)[C@@H](COCc3ccc(OCc4ccccc4)c(OCc4ccccc4)c3)O2)c(=O)[nH]c1=O | > 100 | > 100 |
| Cc1cn([C@H]2C[C@H](OP(=O)(O)OC[C@H]3O[C@@H](n4cnc5c(=O)[nH]c(N)nc54)C[C@@H]3OP(=O)(O)OC[C@H]3O[C@@H](n4cnc5c(=O)[nH]c(N)nc54)C[C@@H]3OP(=O)(O)OC[C@H]3O[C@@H](n4cnc5c(=O)[nH]c(N)nc54)C[C@@H]3OP(=O)(O)OC[C@H]3O[C@@H](n4cnc5c(N)ncnc54)C[C@@H]3OP(=O)(O)OC[C@H]3O[C@@H](n4cnc5c(=O)[nH]c(N)nc54)C[C@@H]3O)[C@@H](CO[Si](C)(C)C(C)(C)C)O2)c(=O)[nH]c1=O | > 40 | 1.2 |
| Cc1cn([C@H]2C[C@H](OP(=O)(O)OC[C@H]3O[C@@H](n4cc(C)c(=O)[nH]c4=O)C[C@@H]3OP(=O)(O)OC[C@H]3O[C@@H](n4cnc5c(O)nc(N)nc54)C[C@@H]3OP(=O)(O)OC[C@H]3O[C@@H](n4cnc5c(O)nc(N)nc54)C[C@@H]3O)[C@@H](COCc3ccc(OCc4ccccc4)c(OCc4ccccc4)c3)O2)c(=O)[nH]c1=O | > 50 | 33 |
| Cc1cn([C@H]2C[C@H](OP(=O)(O)OC[C@H]3O[C@@H](n4cnc5c(O)nc(N)nc54)C[C@@H]3OP(=O)(O)OC[C@H]3O[C@@H](n4cnc5c(O)nc(N)nc54)C[C@@H]3O)[C@@H](COCc3ccc(OCc4ccccc4)c(OCc4ccccc4)c3)O2)c(=O)[nH]c1=O | > 70 | > 70 |
| Cc1cn([C@H]2C[C@H](OP(=O)(O)OC[C@H]3O[C@@H](n4cnc5c(=O)[nH]c(N)nc54)C[C@@H]3OP(=O)(O)OC[C@H]3O[C@@H](n4cnc5c(=O)[nH]c(N)nc54)C[C@@H]3OP(=O)(O)OC[C@H]3O[C@@H](n4cnc5c(=O)[nH]c(N)nc54)C[C@@H]3OP(=O)(O)OC[C@H]3O[C@@H](n4cnc5c(N)ncnc54)C[C@@H]3OP(=O)(O)OC[C@H]3O[C@@H](n4cnc5c(=O)[nH]c(N)nc54)C[C@@H]3O)[C@@H](COCc3ccccc3)O2)c(=O)[nH]c1=O | > 40 | > 40 |
| Cc1cn([C@H]2C[C@H](OP(=O)(O)OC[C@H]3O[C@@H](n4cnc5c(=O)[nH]c(N)nc54)C[C@@H]3OP(=O)(O)OC[C@H]3O[C@@H](n4cnc5c(=O)[nH]c(N)nc54)C[C@@H]3OP(=O)(O)OC[C@H]3O[C@@H](n4cnc5c(=O)[nH]c(N)nc54)C[C@@H]3OP(=O)(O)OC[C@H]3O[C@@H](n4cnc5c(N)ncnc54)C[C@@H]3OP(=O)(O)OC[C@H]3O[C@@H](n4cnc5c(=O)[nH]c(N)nc54)C[C@@H]3O)[C@@H](COCc3ccc(OCc4ccccc4)cc3)O2)c(=O)[nH]c1=O | 1.9 | > 40 |
| Cc1cn([C@H]2C[C@H](OP(=O)(O)OC[C@H]3O[C@@H](n4cnc5c(=O)[nH]c(N)nc54)C[C@@H]3OP(=O)(O)OC[C@H]3O[C@@H](n4cnc5c(=O)[nH]c(N)nc54)C[C@@H]3OP(=O)(O)OC[C@H]3O[C@@H](n4cnc5c(=O)[nH]c(N)nc54)C[C@@H]3OP(=O)(O)OC[C@H]3O[C@@H](n4cnc5c(=O)[nH]c(N)nc54)C[C@@H]3OP(=O)(O)OC[C@H]3O[C@@H](n4cnc5c(=O)[nH]c(N)nc54)C[C@@H]3O)[C@@H](COCc3ccc(OCc4ccccc4)c(OCc4ccccc4)c3)O2)c(=O)[nH]c1=O | 0.26 | > 40 |
| Cc1cn([C@H]2C[C@H](OP(=O)(O)OC[C@H]3O[C@@H](n4cnc5c(=O)[nH]c(N)nc54)C[C@@H]3OP(=O)(O)OC[C@H]3O[C@@H](n4cnc5c(=O)[nH]c(N)nc54)C[C@@H]3OP(=O)(O)OC[C@H]3O[C@@H](n4cnc5c(=O)[nH]c(N)nc54)C[C@@H]3OP(=O)(O)OC[C@H]3O[C@@H](n4cnc5c(N)ncnc54)C[C@@H]3OP(=O)(O)OC[C@H]3O[C@@H](n4cnc5c(=O)[nH]c(N)nc54)C[C@@H]3O)[C@@H](CO)O2)c(=O)[nH]c1=O | > 40 | > 40 |
| Cc1cn([C@H]2C[C@H](OP(=O)(O)OC[C@H]3O[C@@H](n4cnc5c(=O)[nH]c(N)nc54)C[C@@H]3OP(=O)(O)OC[C@H]3O[C@@H](n4cnc5c(=O)[nH]c(N)nc54)C[C@@H]3OP(=O)(O)OC[C@H]3O[C@@H](n4cnc5c(=O)[nH]c(N)nc54)C[C@@H]3OP(=O)(O)OC[C@H]3O[C@@H](n4cnc5c(N)ncnc54)C[C@@H]3OP(=O)(O)OC[C@H]3O[C@@H](n4cnc5c(=O)[nH]c(N)nc54)C[C@@H]3O)[C@@H](COCc3ccc4ccc5cccc6ccc3c4c56)O2)c(=O)[nH]c1=O | 1.8 | > 40 |
| Cc1cn([C@H]2C[C@H](OP(=O)(O)OC[C@H]3O[C@@H](n4cc(C)c(=O)[nH]c4=O)C[C@@H]3OP(=O)(O)OC[C@H]3O[C@@H](n4cnc5c(=O)[nH]c(N)nc54)C[C@@H]3OP(=O)(O)OC[C@H]3O[C@@H](n4cnc5c(=O)[nH]c(N)nc54)C[C@@H]3OP(=O)(O)OC[C@H]3O[C@@H](n4cnc5c(=O)[nH]c(N)nc54)C[C@@H]3OP(=O)(O)OC[C@H]3O[C@@H](n4cnc5c(=O)[nH]c(N)nc54)C[C@@H]3O)[C@@H](COCc3ccc(OCc4ccccc4)c(OCc4ccccc4)c3)O2)c(=O)[nH]c1=O | 0.56 | > 40 |
| Cc1cn([C@H]2C[C@H](OP(=O)(O)OC[C@H]3O[C@@H](n4cnc5c(=O)[nH]c(N)nc54)C[C@@H]3OP(=O)(O)OC[C@H]3O[C@@H](n4cnc5c(=O)[nH]c(N)nc54)C[C@@H]3OP(=O)(O)OC[C@H]3O[C@@H](n4cnc5c(=O)[nH]c(N)nc54)CC3OP(=O)(O)OC[C@H]3O[C@@H](n4cnc5c(N)ncnc54)C[C@@H]3OP(=O)(O)OC[C@H]3O[C@@H](n4cnc5c(=O)[nH]c(N)nc54)C[C@@H]3O[Si](c3ccccc3)(c3ccccc3)C(C)(C)C)[C@@H](CO[Si](c3ccccc3)(c3ccccc3)C(C)(C)C)O2)c(=O)[nH]c1=O (stereo partly drawn) | 6 | > 40 |
| Cc1cn([C@H]2C[C@H](OP(=O)(O)OC[C@H]3O[C@@H](n4cnc5c(=O)[nH]c(N)nc54)C[C@@H]3OP(=O)(O)OC[C@H]3O[C@@H](n4cnc5c(=O)[nH]c(N)nc54)C[C@@H]3OP(=O)(O)OC[C@H]3O[C@@H](n4cnc5c(=O)[nH]c(N)nc54)C[C@@H]3OP(=O)(O)OC[C@H]3O[C@@H](n4cnc5c(=O)[nH]c(N)nc54)C[C@@H]3O)[C@@H](COCc3ccc(OCc4ccccc4)c(OCc4ccccc4)c3)O2)c(=O)[nH]c1=O | 0.66 | > 40 |
| Cc1cn([C@H]2C[C@H](OP(=O)(O)OC[C@H]3O[C@@H](n4cnc5c(=O)[nH]c(N)nc54)C[C@@H]3OP(=O)(O)OC[C@H]3O[C@@H](n4cnc5c(=O)[nH]c(N)nc54)C[C@@H]3OP(=O)(O)OC[C@H]3O[C@@H](n4cnc5c(=O)[nH]c(N)nc54)C[C@@H]3OP(=O)(O)OC[C@H]3O[C@@H](n4cnc5c(N)ncnc54)C[C@@H]3OP(=O)(O)OC[C@H]3O[C@@H](n4cnc5c(=O)[nH]c(N)nc54)C[C@@H]3O)[C@@H](COCc3ccc4ccccc4c3)O2)c(=O)[nH]c1=O | 2 | > 40 |
| Cc1cn([C@H]2C[C@H](OP(=O)(O)OC[C@H]3O[C@@H](n4cc(C)c(=O)[nH]c4=O)C[C@@H]3OP(=O)(O)OC[C@H]3O[C@@H](n4cnc5c(O)nc(N)nc54)C[C@@H]3OP(=O)(O)OC[C@H]3O[C@@H](n4cnc5c(O)nc(N)nc54)C[C@@H]3OP(=O)(O)OC[C@H]3O[C@@H](n4cnc5c(O)nc(N)nc54)C[C@@H]3O)[C@@H](COCc3ccc(OCc4ccccc4)c(OCc4ccccc4)c3)O2)c(=O)[nH]c1=O | > 40 | 40 |
| Cc1cn([C@H]2C[C@H](OP(=O)(O)OC[C@H]3O[C@@H](n4cnc5c(=O)[nH]c(N)nc54)C[C@@H]3OP(=O)(O)OC[C@H]3O[C@@H](n4cnc5c(=O)[nH]c(N)nc54)C[C@@H]3OP(=O)(O)OC[C@H]3O[C@@H](n4cnc5c(=O)[nH]c(N)nc54)C[C@@H]3OP(=O)(O)OC[C@H]3O[C@@H](n4cnc5c(N)ncnc54)C[C@@H]3OP(=O)(O)OC[C@H]3O[C@@H](n4cnc5c(=O)[nH]c(N)nc54)C[C@@H]3O)[C@@H](COCc3ccccc3-c3ccccc3)O2)c(=O)[nH]c1=O | 1.2 | > 40 |
| Cc1cn([C@H]2C[C@H](OP(=O)(O)OC[C@H]3O[C@@H](n4cnc5c(=O)[nH]c(N)nc54)C[C@@H]3OP(=O)(O)OC[C@H]3O[C@@H](n4cnc5c(=O)[nH]c(N)nc54)C[C@@H]3OP(=O)(O)OC[C@H]3O[C@@H](n4cnc5c(=O)[nH]c(N)nc54)C[C@@H]3OP(=O)(O)OC[C@H]3O[C@@H](n4cnc5c(N)ncnc54)C[C@@H]3OP(=O)(O)OC[C@H]3O[C@@H](n4cnc5c(=O)[nH]c(N)nc54)C[C@@H]3O)[C@@H](COC(c3ccccc3)(c3ccccc3)c3ccccc3)O2)c(=O)[nH]c1=O | 0.8 | 23 |
| Cc1cn([C@H]2C[C@H](OP(=O)(O)OC[C@H]3O[C@@H](n4cnc5c(=O)[nH]c(N)nc54)C[C@@H]3OP(=O)(O)OC[C@H]3O[C@@H](n4cnc5c(=O)[nH]c(N)nc54)C[C@@H]3OP(=O)(O)OC[C@H]3O[C@@H](n4cnc5c(=O)[nH]c(N)nc54)C[C@@H]3OP(=O)(O)OC[C@H]3O[C@@H](n4cnc5c(N)ncnc54)C[C@@H]3OP(=O)(O)OC[C@H]3O[C@@H](n4cnc5c(=O)[nH]c(N)nc54)C[C@@H]3O)[C@@H](COC3(c4ccccc4)c4ccccc4Oc4ccccc43)O2)c(=O)[nH]c1=O | 0.95 | > 40 |
